One series has as its system Plasmodium falciparum. The series is described as follows: Antiplasmodial activity against erythrocytic stage of Plasmodium falciparum NF54 assessed as reduction in [3H]hypoxanthine incorporation after 48 hrs by liquid scintillation counting method. It counts as functional, organism-based. An outline of the steps: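 Asexual blood-stage NF54 grown in hypoxanthine-free RPMI 1640 with HEPES, NaHCO3, neomycin and Albumax, using washed human A+ erythrocytes at 2.5% hematocrit and 0.3% parasitemia. Compounds were made as 10 mg/ml DMSO stocks and run as eleven 3-fold dilutions, 100 to 0.002 µg/ml. Incubation at 37 °C in 4% CO2, 3% O2, 93% N2. After 48 h, 0.5 µCi 3H-hypoxanthine was added for a further 24 h, then harvested and scintillation counted. IC50 by linear interpolation of sigmoidal curves; averages of 2–3 independent experiments.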

The subject of a further series is L6. The series is described as follows: Cytotoxicity against rat L6 cells assessed as reduction in cell viability after 70 hrs by Alamar blue assay. The following applies: L6, 70 h. It counts as cell-based. An outline of the steps: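 L6 rat skeletal myoblasts were plated at 4000 cells/well in RPMI 1640 with L-glutamine and 10% FBS. Eleven 3-fold drug dilutions, 100 to 0.002 µg/ml. After 70 h, Alamar Blue was added for 2 h and fluorescence read (ex 536 nm, em 588 nm). IC50 by linear interpolation from sigmoid dose-inhibition curves.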

A short description of series [1]: Selectivity index, ratio of IC50 for rat L6 cells to IC50 for erythrocytic stage of Plasmodium falciparum NF54. Conditions: read-out: Ratio IC50. It counts as toxicity. In a few lines: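 Ratio of the L6 cytotoxicity IC50 to the IC50 against P. falciparum NF54.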
For series [2], the system named is NCI-H460. Nature of the series: Cytotoxicity against human NCI-H460 cells assessed as growth inhibition after 72 hrs by MTT assay. It is filed as cell-based. The following applies: NCI-H460, 72 h. An outline of the steps: (§1)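 Monolayers grown in DMEM or RPMI-1640 with 10% FBS, 2 mM L-glutamine and penicillin/streptomycin at 37 °C, 5% CO2. Seeded at 2×10^4–4×10^4 cells/well and attached for 24 h. Five serial 10-fold dilutions added, final DMSO <0.2%. MTT read-out at 72 h; percentage growth calculated. IC50 by linear interpolation between concentrations bracketing 50% growth; at least two biological replicates.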

Series [3] has as its system MCF7. The series is described as follows: Cytotoxicity against human MCF7 cells assessed as growth inhibition after 72 hrs by MTT assay. It is filed as cell-based. The following applies: MCF7, 72 h. In a few lines:
as §1
(Tetrazolium assays rely on reduction of a dye to a coloured formazan, in cell work by metabolically active cells.)

For another series, the system named is A2780. The series is described as follows: Cytotoxicity against human A2780 cells assessed as growth inhibition after 72 hrs by MTT assay. It is filed as cell-based. The following applies: A2780, 72 h. In a few lines:
as §1

The subject of series [4] is NCI-H460. The series is described as follows: Cytotoxicity against human NCI-H460 cells assessed as growth inhibition at 10 uM cotreated with G6PD inhibitor 6-AN after 72 hrs by MTT assay. It is filed as cell-based. The following applies: nci-h460, 72 h. In a few lines: (§2)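 Adherent cells seeded at 2×10^4–4×10^4 cells/well and left 24 h, then treated with compound alone or together with 6-aminonicotinamide (always 10 µM, used to mimic G6PD deficiency). Final DMSO <0.2%. Growth measured by MTT after 72 h and expressed as percentage growth relative to untreated cells.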

The subject of series [5] is MCF7. Nature of the series: Cytotoxicity against human MCF7 cells assessed as growth inhibition at 10 uM cotreated with G6PD inhibitor 6-AN after 72 hrs by MTT assay. It counts as cell-based. The following applies: mcf7, 72 h. An outline of the steps: as §2
A further series concerns SW-620. The series is described as follows: Cytotoxicity against human SW620 cells assessed as growth inhibition after 72 hrs by MTT assay. It is filed as cell-based. The following applies: SW-620, 72 h. An outline of the steps:
as §1

The test system of a further series is HCT-116. Nature of the series: Cytotoxicity against human HCT116 cells assessed as growth inhibition after 72 hrs by MTT assay. It counts as cell-based. Conditions: HCT-116, 72 h. In a few lines: (§3)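 Cells cultured in DMEM or RPMI-1640 with 10% FBS, 2 mM L-glutamine and antibiotics at 37 °C, 5% CO2. Seeded at 2×10^4–4×10^4 cells/well and attached for 24 h before five serial 10-fold compound dilutions, final DMSO <0.2%. MTT at 72 h. IC50 interpolated between the two concentrations flanking 50% growth inhibition; single experiment.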

The test system of a further series is HL-60. The series is described as follows: Cytotoxicity against human HL60 cells assessed as growth inhibition after 72 hrs by MTT assay. It is filed as cell-based. The following applies: HL-60, 72 h.
The next series deals with K562. The series is described as follows: Cytotoxicity against human K562 cells assessed as growth inhibition after 72 hrs by MTT assay. Conditions: K562, 72 h. It counts as cell-based.
The test system of the next series is CAPAN-1. Nature of the series: Cytotoxicity against human Capan1 cells assessed as growth inhibition after 72 hrs by MTT assay. It is filed as cell-based. Conditions: CAPAN-1, 72 h. In a few lines: as §3
Series [6] can be described thus: Cytotoxicity against human MCF7 cells assessed as cell growth at 10 uM after 72 hrs by MTT assay relative to control. It counts as cell-based. Conditions: read-out: Activity. In a few lines: as §2
The nature of series [7]: Cytotoxicity against human MCF7 cells assessed as cell growth at 10 uM cotreated with G6PD inhibitor 6-AN after 72 hrs by MTT assay relative to control. It counts as cell-based. In a few lines:
as §2

Series [8] can be described thus: Safety index, ratio of compound IC50 to primaquine IC50 for rat L6 cells. It is filed as ADME, cell-based. The following applies: read-out: Ratio IC50.

The values below come from ChEMBL document CHEMBL4145525, “Machine learning prioritizes synthesis of primaquine ureidoamides with high antimalarial activity and attenuated cytotoxicity” (Eur J Med Chem, 2018).

Take `COc1ccc(C(=NNC(=O)NNC(=O)NCCCC(C)Nc2cc(OC)cc3cccnc23)c2ccc(OC)cc2)cc1` (stereo unspecified): the IC50 (usually the point on the concentration scale where inhibition reaches its midpoint) was 1.9 to 2.2 µM in the series on Plasmodium falciparum; 136 µM in the series on L6; 5 µM in the series on NCI-H460 [2]; 0.9 to 1 µM in the series with MCF7 [3]; 0.06 µM with A2780. For the same compound, the selectivity ratio in [1] came to 61.9. Also, the “growth inhibition (GI)” value in the series with NCI-H460 [4] and with MCF7 [5] was “Toxic” each time.
Take `COc1cc(NC(C)CCCNC(=O)NNC(=O)NCCNC(c2ccccc2)(c2ccccc2)c2ccccc2)c2ncccc2c1` (stereo unspecified): the IC50 with Plasmodium falciparum is 1.2 µM; in the series with L6, > 100 µM; in the series on NCI-H460 [2] it was 3 µM; with MCF7 [3] it was 3 µM; in the series on A2780 it was 1 µM. Besides, the selectivity ratio in series [1] is > 83.3. The “growth inhibition (GI)” value in the series with NCI-H460 [4] and with MCF7 [5] was “Toxic” each time.
Turning to `COc1ccc(C(=NNC(=O)NCCCC(C)Nc2cc(OC)cc3cccnc23)c2ccc(OC)cc2)cc1` (stereo unspecified), the IC50 with Plasmodium falciparum is 2.3 to 2.4 µM; in the series with L6, > 180 µM; in the series on NCI-H460 [2], > 100 µM; in the series with MCF7 [3], 2.8 to 3 µM; in the series with A2780, 1 µM. In addition, in series [1], the selectivity ratio is 78.3. In addition, the “growth inhibition (GI)” value in the series with NCI-H460 [4] and with MCF7 [5] was “Toxic” throughout.
Take `COc1cc(NC(C)CCCNC(=O)NC(C(=O)NC(c2ccccc2)c2ccccc2)c2ccc(Cl)cc2)c2ncccc2c1` (stereo unspecified): the IC50 in the series with Plasmodium falciparum was 1.4 µM; with L6, > 160 µM; in the series with NCI-H460 [2], > 100 µM; in the series with MCF7 [3], > 100 µM; in the series on SW-620 it was 6 µM; in the series on A2780, > 100 µM. For the same compound, the IC50 with HCT-116, in the series on HL-60, in the series on K562 and in the series on CAPAN-1 was > 100 µM in each case. For the same compound, the selectivity ratio in [1] is > 114; in series [8], 2.7. Besides, the viability at 72 h, 10 µM in [6] turned out to be 80%; in series [7], 65%.
With `COc1cc(NC(C)CCCNC(=O)NC(CC(C)C)C(=O)NC(c2ccccc2)c2ccccc2)c2ncccc2c1` (stereo unspecified), the IC50 was 3.4 µM in the series on Plasmodium falciparum; > 170 µM in the series with L6; > 100 µM in the series on NCI-H460 [2]; > 100 µM in the series on MCF7 [3]; > 100 µM with SW-620; 36 µM in the series on A2780. In addition, the 50% inhibitory concentration (IC50) in the series on HCT-116, in the series on HL-60, in the series on K562 and in the series with CAPAN-1 was > 100 µM each time. In series [1], the selectivity ratio was > 50. Further, the “growth inhibition (GI)” value with NCI-H460 [4] and in the series on MCF7 [5] was “Non-Toxic” in each case.
Consider `COc1cc(NC(C)CCCNC(=O)NC(C(=O)NC(c2ccccc2)c2ccc(Cl)cc2)c2ccccc2)c2ncccc2c1` (stereo unspecified), for which the IC50 with Plasmodium falciparum was 3 µM; in the series with L6 it was > 160 µM; with NCI-H460 [2], > 100 µM; with MCF7 [3], > 100 µM; with SW-620, > 100 µM; with A2780, > 100 µM. Further, the half-inhibitory concentration (IC50) in the series with HCT-116, in the series on HL-60, in the series with K562 and with CAPAN-1 was > 100 µM throughout. Also, the selectivity ratio in series [1] was > 53.3. In addition, the “growth inhibition (GI)” value with NCI-H460 [4] and in the series on MCF7 [5] was “Non-Toxic” in each case.
As to `COc1cc(NC(C)CCCNC(=O)NC(C(=O)NC(c2ccccc2)c2ccc(Cl)cc2)c2ccc(Cl)cc2)c2ncccc2c1` (stereo unspecified), the IC50 is 1.8 µM in the series with Plasmodium falciparum; > 150 µM in the series on L6; > 100 µM in the series on NCI-H460 [2]; > 100 µM in the series on MCF7 [3]; > 100 µM with SW-620; 14 µM in the series on A2780. For the same compound, the IC50 with HCT-116, in the series with HL-60, in the series on K562 and with CAPAN-1 was > 100 µM throughout. Besides, the selectivity ratio in [1] is > 83.3; in series [8], 2.5. Also, the figures for the viability at 72 h, 10 µM in series [6] and in series [7] were 93% and 76%, respectively. Moreover, the “growth inhibition (GI)” value with NCI-H460 [4] is recorded as “Non-Toxic”.
For `COc1cc(NC(C)CCCNC(=O)NC(C(=O)N(C)C(c2ccccc2)c2ccccc2)c2ccccc2)c2ncccc2c1` (stereo unspecified), the IC50 is 6.5 µM in the series on Plasmodium falciparum; > 140 µM in the series on L6; 64 µM in the series on NCI-H460 [2]; > 100 µM in the series with MCF7 [3]; > 100 µM in the series with SW-620; > 100 µM in the series on HCT-116. Besides, the IC50 with HL-60, in the series on K562 and in the series with CAPAN-1 was > 100 µM throughout. The selectivity ratio in [1] is > 21.5.
In the case of `COc1cc(NC(C)CCCNC(=O)NC(C(=O)Nc2ccc(Br)cc2)c2ccc(Cl)cc2)c2ncccc2c1` (stereo unspecified), the IC50 with Plasmodium falciparum was 3.2 µM; with L6, 54 µM; in the series with NCI-H460 [2] it was 52 µM; in the series with MCF7 [3] it was 16 µM; in the series on SW-620, 32 µM; in the series with HCT-116, > 100 µM. For the same compound, the 50% inhibitory concentration (IC50) in the series with HL-60, in the series with K562 and in the series on CAPAN-1 was > 100 µM in each case. Moreover, the selectivity ratio in series [1] stood at 16.9.
On to `COc1cc(NC(C)CCCN)c2ncccc2c1` (stereo unspecified) [PRIMAQUINE PHOSPHATE], for which the IC50 turned out to be 1.5 µM with Plasmodium falciparum; 59.5 µM in the series on L6; 10 µM with NCI-H460 [2]; 5 µM in the series on MCF7 [3]; 14 µM with SW-620; 5 µM with A2780. In addition, the IC50 came to 44.2 µM in the series with HCT-116, 11.4 µM in the series with HL-60, 12 µM with K562 and 14.2 µM in the series with CAPAN-1. Further, the selectivity ratio in [1] was determined as 39.7. In [6], the viability at 72 h, 10 µM came out at 25%.
